Compound activity as filed in PubChem BioAssay.
Rows were chosen to be rich in hits. Some 3.4% of all compounds tested hit in one or more screens of this group.
MEKK2 WT-MEK5 = modulators of MEK5 binding to wildtype MEKK2, primary screen, biochemical, multiplex bead flow cytometry, Alexa488-MEK5 | binding response (% of control), % at 10 µM | 290,000 tested, 1.1% active | Alexa488-MEK5 binding to MEKK2 WT; actives lie on both sides; in the data active = binding response below about 67% or above about 130%
IMP-1 inh = IMP-1 metallo-beta-lactamase inhibitors, primary screen, biochemical, epi-absorbance readout, Pseudomonas aeruginosa enzyme. metallo-beta-lactamase IMP-1 (Pseudomonas aeruginosa). purified IMP-1, nitrocefin hydrolysis, epi-absorbance fluorescence. inhibition, % at 5.6 µM. 290,000 tested, 0.45% active;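 active = inhibition above the mean plus 3 SD of all compounds in the same screening run, cut at about 4.5% in these data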;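 also: 0% = IMP-1 with DMSO and 100% = DMSO wells lacking enzyme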
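Material – recombinant IMP-1 enzyme, purified · Amount – IMP-1 0.2 nM before substrate addition · Medium – HEPES buffer pH 7.1 with ZnSO4 and Brij 35 · Timing – 25 °C, 15 min preincubation, 25 min reaction · Measured by – plate fluorescence quenching by hydrolysis product, ex 480/em 530 nm · Read-out – percent enzyme inhibition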
VIM-2 inh = VIM-2 metallo-beta-lactamase inhibitors, primary screen, biochemical, epi-absorbance readout, Pseudomonas aeruginosa enzyme; purified VIM-2, nitrocefin hydrolysis, epi-absorbance fluorescence; AID 1527, 2009; 290,000 tested, 0.89% active; inhibition, % at 5.6 µM;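 active = inhibition above the mean of all tested compounds plus 3 SD, cutoff set per screening run, cut at about 7.5% in these data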;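 also: red hydrolysis product quenches plate fluorescence so inhibitors raise well fluorescence; 0% = enzyme with DMSO and 100% = DMSO without enzyme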
MEKK3 PB1 HTS = modulators of MEKK3-MEK5 PB1 binding, primary screen, biochemical, wildtype MEKK3, multiplex bead flow cytometry, Alexa488-MEK5; Mitogen-activated protein kinase kinase kinase 3 (Homo sapiens), Q99759; bead-based flow cytometry, Alexa488-MEK5 binding to MEKK3; actives lie on both sides; 0 = blocked by unlabeled MEK5, 100 = vehicle; binding response (% of control), % at 10 µM; 290,000 tested, 1.4% active; AID 1529, 2009;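 active = binding response more than 3 SD above or below the average of its plate-row segment, actives on both sides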;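 also: Alexa488 bead fluorescence after subtracting the streptavidin-only scavenger bead signal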
Target sequence (Q99759 whole entry, looked up): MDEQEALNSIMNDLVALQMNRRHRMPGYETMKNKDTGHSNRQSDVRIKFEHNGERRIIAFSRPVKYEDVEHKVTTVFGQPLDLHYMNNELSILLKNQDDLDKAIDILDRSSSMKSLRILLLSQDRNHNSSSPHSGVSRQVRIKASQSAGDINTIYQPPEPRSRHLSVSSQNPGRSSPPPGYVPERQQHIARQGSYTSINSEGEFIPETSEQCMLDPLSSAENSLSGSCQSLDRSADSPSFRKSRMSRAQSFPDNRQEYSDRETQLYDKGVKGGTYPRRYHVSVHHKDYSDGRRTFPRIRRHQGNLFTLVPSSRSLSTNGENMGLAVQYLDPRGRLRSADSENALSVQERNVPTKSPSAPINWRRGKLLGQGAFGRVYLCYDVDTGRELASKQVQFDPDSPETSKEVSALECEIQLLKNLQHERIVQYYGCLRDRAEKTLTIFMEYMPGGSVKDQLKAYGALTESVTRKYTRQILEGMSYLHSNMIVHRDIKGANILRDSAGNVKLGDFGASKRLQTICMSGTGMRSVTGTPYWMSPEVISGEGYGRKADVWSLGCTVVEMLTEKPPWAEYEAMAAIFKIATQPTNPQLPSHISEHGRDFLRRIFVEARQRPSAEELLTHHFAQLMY
MEKK2 mut-MEK5 = MEK5 binding signal on mutant MEKK2 PB1, primary screen, biochemical, multiplex bead flow cytometry, Alexa488-MEK5. 290,000 tested, 0.35% active. Alexa488-MEK5 binding to MEKK2 mutant. percent response, % at 10 µM; in the data active = percent response above about 24%, passing the limit was not always enough
MEKK2wt confirm = modulators of MEK5 binding to wildtype MEKK2, confirmation, biochemical, single concentration, multiplex bead flow cytometry | shares compounds with MEKK3 PB1 HTS | Alexa488-MEK5 binding to MEKK2 WT; actives lie on both sides | binding response (% of control), % at 10 µM | 5,900 tested, 2.4% active | AID 1892, 2009; in the data active = binding response below about 16% or above about 210%; inactive = in between
MEKK2mut confirm = mutant MEKK2 PB1-MEK5 binding signal retest – biochemical, single concentration, multiplex bead flow cytometry, confirmation. shares compounds with MEKK3 PB1 HTS. Alexa488-MEK5 binding to MEKK2 mutant. percent response, % at 10 µM. 5,900 tested, 2% active. AID 1893, 2009; in the data active = percent response mostly above about 71%, no sharp cut-off; inactive = mostly below about 38%;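 also: higher means compound restores mutant binding toward wildtype level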
MEKK3 confirm = MEKK3 wild-type PB1 binding to MEK5, inhibitors, confirmation, biochemical, bead multiplex flow cytometry, single concentration, wildtype; 5,900 tested, 1.8% active; shares compounds with MEKK3 PB1 HTS; binding response (% of control), % at 10 µM; Alexa488-MEK5 binding to MEKK3; active compounds read low;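 active = binding response below 72% of control, or above a set upper limit, though filed actives all read lower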;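 also: 100% = DMSO only wells and 0% = binding blocked by excess unlabeled MEK5; lower values mean stronger disruption of MEK5 binding to MEKK3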
* hit, by the source's call; [ ] = dose if it differs, or a comment.

`CC12CN3CC(C)(CN(C1)C3c1ccc(F)cc1)C2` (configuration not stated) gave MEKK2 WT-MEK5 115, IMP-1 inh -3, VIM-2 inh -2, MEKK3 PB1 HTS 130*, MEKK2 mut-MEK5 1, MEKK2wt confirm 103, MEKK2mut confirm -3 and MEKK3 confirm 98.
For Cc1cc(/C=N/NC(=O)c2ccncc2)c(C)n1-c1cccc(C(F)(F)F)c1 the results were MEKK2 WT-MEK5 97, IMP-1 inh -4, VIM-2 inh -3, MEKK3 PB1 HTS 99 and MEKK2 mut-MEK5 -4.
CC#CCN1c2ccccc2[C@]23C[C@@H](C(=O)OC)N(C(=O)c4ccco4)C2=NC(C(=O)OC)=C(C(=O)OC)[C@H]13 was read as MEKK2 WT-MEK5 151*, MEKK3 PB1 HTS 126, MEKK2 mut-MEK5 3, MEKK2wt confirm 95, MEKK2mut confirm -4 and MEKK3 confirm 92.
`COc1ccc(C(=O)CSc2nc3ncccc3[nH]2)cc1OC` gave MEKK2 WT-MEK5 101, IMP-1 inh -4, VIM-2 inh -2, MEKK3 PB1 HTS 102 and MEKK2 mut-MEK5 4.
`O=[N+]([O-])c1ccc(N2CCN(Cc3cccc([N+](=O)[O-])c3)CC2)cc1` gave MEKK2 WT-MEK5 112, IMP-1 inh -2, VIM-2 inh 1, MEKK3 PB1 HTS 108 and MEKK2 mut-MEK5 9.
COc1ccccc1CN1CCC(n2nccc2NC(=O)CCCc2ccccc2)CC1 was read as MEKK2 WT-MEK5 142*, IMP-1 inh -3, VIM-2 inh -3, MEKK3 PB1 HTS 103, MEKK2 mut-MEK5 19, MEKK2wt confirm 162, MEKK2mut confirm 54 and MEKK3 confirm 113.
O=C(Nc1ccc2[nH]c(=O)[nH]c2c1)c1cccc([N+](=O)[O-])c1 was read as MEKK2 WT-MEK5 102, IMP-1 inh -1, VIM-2 inh -2, MEKK3 PB1 HTS 104 and MEKK2 mut-MEK5 2.
For CC/C(=C\C(=O)c1ccncc1)Nc1ccc(O)cc1 the results were MEKK2 WT-MEK5 113, IMP-1 inh -1, VIM-2 inh 0, MEKK3 PB1 HTS 107, MEKK2 mut-MEK5 25*, MEKK2wt confirm 96, MEKK2mut confirm -10 and MEKK3 confirm 98.
Cc1ccc(CSc2nnc3ccc(-c4ccncc4)nn23)cc1 was read as MEKK2 WT-MEK5 74, IMP-1 inh -1, VIM-2 inh 0, MEKK3 PB1 HTS 63*[inhibitor], MEKK2 mut-MEK5 -30, MEKK2wt confirm 101, MEKK2mut confirm 3 and MEKK3 confirm 97.
O=C(O)CC/C(=N/NC(=O)CNC(=O)Cc1ccccc1)c1ccccc1 was read as MEKK2 WT-MEK5 89, IMP-1 inh -3, VIM-2 inh -3, MEKK3 PB1 HTS 90 and MEKK2 mut-MEK5 -14.
Screening CC1=CC2=NC(=O)/C(=C\c3cccn3CCOc3cccc(C)c3)C(=N)N2O1 returned MEKK2 WT-MEK5 106, IMP-1 inh -4, VIM-2 inh -3, MEKK3 PB1 HTS 101 and MEKK2 mut-MEK5 -1.
For CCS(=O)(=O)N1N=C(c2cccs2)CC1c1cc2cc(C)ccc2nc1Cl (configuration not stated) the results were MEKK2 WT-MEK5 -9.0*[inhibitor], IMP-1 inh -2, VIM-2 inh -1, MEKK3 PB1 HTS 96, MEKK2 mut-MEK5 5, MEKK2wt confirm 93, MEKK2mut confirm -9 and MEKK3 confirm 101.
`Oc1c(C=Nc2cccnc2)sc2ccccc12` gave MEKK2 WT-MEK5 111, IMP-1 inh -4, VIM-2 inh 1, MEKK3 PB1 HTS 107 and MEKK2 mut-MEK5 9.
`CCc1cc2cc(C)ccc2nc1SCC(=O)Nc1cc(C)on1` gave MEKK2 WT-MEK5 95, IMP-1 inh 2, VIM-2 inh -1, MEKK3 PB1 HTS 128*, MEKK2 mut-MEK5 2, MEKK2wt confirm 104, MEKK2mut confirm 4 and MEKK3 confirm 104.
For COc1ccc(OC)c(S(=O)(=O)Nc2cccc(F)c2)c1 the results were MEKK2 WT-MEK5 103, IMP-1 inh -4, VIM-2 inh -1, MEKK3 PB1 HTS 99 and MEKK2 mut-MEK5 4.
For C/C(=N\NC(=O)CNC(=O)C(c1ccccc1)c1ccccc1)c1ccc(C(C)(C)C)cc1 the results were MEKK2 WT-MEK5 108, IMP-1 inh -1, VIM-2 inh -4, MEKK3 PB1 HTS 162*, MEKK2 mut-MEK5 1, MEKK2wt confirm 106, MEKK2mut confirm -1 and MEKK3 confirm 98.
For CS(=O)(=O)Nc1ccc(C2=NN(S(C)(=O)=O)C(c3ccccc3)C2)cc1 (configuration not stated) the results were MEKK2 WT-MEK5 85, IMP-1 inh -2, VIM-2 inh -2, MEKK3 PB1 HTS 97 and MEKK2 mut-MEK5 0.
Screening C/C(=N\NC(=O)c1cc(-c2cccc(OC(C)C)c2)nc2ccccc12)c1cccnc1 returned MEKK2 WT-MEK5 106, IMP-1 inh -3, VIM-2 inh -4, MEKK3 PB1 HTS 104 and MEKK2 mut-MEK5 1.
For COc1ccc(/C=N/Nc2cc(C)nc3ccc(OC)cc23)c(OC)c1 the results were MEKK2 WT-MEK5 389*, IMP-1 inh 1, VIM-2 inh 5, MEKK3 PB1 HTS 114, MEKK2 mut-MEK5 180*, MEKK2wt confirm 282*, MEKK2mut confirm 141* and MEKK3 confirm 118.
For O=C(O)C1Nc2ccc(C(F)(F)F)cc2C2OCCC12 (configuration not stated) the results were MEKK2 WT-MEK5 94, MEKK3 PB1 HTS 78*[inhibitor], MEKK2 mut-MEK5 -4, MEKK2wt confirm 98, MEKK2mut confirm 0 and MEKK3 confirm 102.
`COc1cc(OC)c(-c2sc(Nc3ccccc3)n[n+]2-c2ccc(F)cc2)cc1OC` gave MEKK2 WT-MEK5 88, IMP-1 inh 0, VIM-2 inh 1, MEKK3 PB1 HTS 95 and MEKK2 mut-MEK5 -9.
For CCOC(=O)/C=C/C(=O)OCC(=O)Nc1cccc(Br)c1 the results were MEKK2 WT-MEK5 99, IMP-1 inh -3, VIM-2 inh 0, MEKK3 PB1 HTS 100 and MEKK2 mut-MEK5 0.
